High-throughput results as filed in PubChem BioAssay.
The list is not random: actives were taken first. Their share in the collection is about 3.9%.
Rad51 HR inh = Rad51 (human) homologous recombination inhibition; inhibition, % at 10 µM; AID 1385; Q06609; 200,000 tested, 0.085% active; hRad51 DNA strand exchange, fluorescence dequenching;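 active = inhibition above 40% at the single screening dose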;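 note: 0% = DMSO control wells and 100% = blanks with heterologous ssDNA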
Target sequence (Q06609 whole entry, looked up): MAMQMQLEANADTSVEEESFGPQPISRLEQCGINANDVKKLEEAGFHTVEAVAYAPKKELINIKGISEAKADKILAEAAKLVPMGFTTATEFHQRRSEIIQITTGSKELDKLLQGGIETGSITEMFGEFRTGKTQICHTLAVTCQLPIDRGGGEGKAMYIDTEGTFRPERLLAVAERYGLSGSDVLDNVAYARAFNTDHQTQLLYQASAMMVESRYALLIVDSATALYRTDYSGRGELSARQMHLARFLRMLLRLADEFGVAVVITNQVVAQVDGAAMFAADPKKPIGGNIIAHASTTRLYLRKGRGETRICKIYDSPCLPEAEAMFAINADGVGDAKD
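Material: Human Rad51 nucleoprotein filaments preassembled on unlabelled ssDNA | Also added: Labelled 47-mer dsDNA for strand exchange | Dosing: Single dose, 10 µM final compound | Schedule: 30-min compound preincubation and 15-min exchange, both room temperature | Technique: Fluorescence dequenching at 485/520 nm | Measure: Percent inhibition relative to plate controls and blanks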
APP 5'UTR act = activates APP 5'UTR luciferase reporter; activation, % at 2 µM; AID 1276; 190,000 tested, 1% active; SH-SY5Y APP 5'UTR luciferase reporter, luminescence; zero percent = DMSO vehicle wells;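 active = activation above a set limit, based on mean plus 3 SD of controls, cut at about 140% in these data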
FLuc inhib CS = counter-screen for luciferase assay inhibitors: firefly luciferase inhibition. 200,000 tested, 1.5% active. ATPLite firefly luciferase biochemical luminescence, 10 min. inhibition, % at 10 µM. P08659;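 active = inhibition above about 50% when tested at 10 µM, limit read from the data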
STAT1 activator = increases IFN-gamma driven STAT1 reporter signal. NIH 3T3 STAT1-luciferase reporter, luminescence; 100% = IFN-gamma alone, no compound. activation (% of control), % at 5.5 µM. 200,000 tested, 2.6% active;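 active = activation above the screen-wide mean activation plus 3 SD, cut at about 130% in these data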;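 note: raw ratio to IFN-gamma control signal so 100% means no change and 0% no light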
NF-kB neuron act = raises NF-kB expression in human neuronal cells; 190,000 tested, 1.6% active; NF-kB reporter expression; hits give high values; AID 1239; fold change at 12.5 µM; in the data active = fold change above about 3.3
FLuc stim CS = affects firefly luciferase, flagging false hits in luciferase stimulation screens. P08659. ATPlite luciferase biochemical, luminescence, 10 min; 0 = ATP-free wells, 1 = DMSO control. activation factor at 10 µM. 200,000 tested, under 10 active. AID 1027;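 active = luciferase activation factor, scaled between plate controls, of at least 2 with compound at 10 µM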
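Assay system: Luciferase/luciferin detection reagent, cell-free biochemical luciferase assay / Read-out: luciferase activation / Benchmarks: No-ATP low control, compound-free enzyme-plus-ATP high control / Medium: PBS buffer for ATP / Detection: luminescence measurement of luciferase light output / Schedule: 10 min at ambient temperature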
* = called active by the depositor; nt = no result shown.

SMILES	Rad51 HR inh	APP 5'UTR act	FLuc inhib CS	STAT1 activator	NF-kB neuron act	FLuc stim CS
COc1ccc(C(O)c2nc3ccccc3s2)cc1 (centres undefined)	6	-1	-6	106	1.2	1.1
Cc1ccc(NC(=O)c2ccc3c(c2)nnn3C)cc1	nt	45	-1	115	1.9	1
CCc1ccc(/C=C/C(=O)C2C(=O)c3ccccc3C2=O)cc1	3	20	96*	65	1.1	0
Oc1ccc(-c2csc(-c3c[nH]c4ccccc34)n2)c(O)c1	nt	107	9	144*	4.2*	0.9
CC(=O)N1CC23C=CC(CC2CC12CCCCCC2)O3 (centres undefined)	2	6	-5	93	0.87	1
COc1ccccc1CN1CN(S(=O)(=O)c2ccccc2)c2nc3ccccc3nc21	6	nt	nt	nt	nt	nt
CCc1ccc(-c2ccc(SCC(=O)Nc3nnc(C)s3)nn2)cc1	13	85	85*	119	3	0.1
c1ccc(C(c2ccccc2)c2noc(CN3CCC(c4ccncc4)CC3)n2)cc1	nt	-30	-9	95	0.84	1.1
COc1ccc(-c2coc3cc(O)ccc3c2=O)cc1O	-9	58	54*	99	2.7	0.5
CCOC(=O)c1c(NS(C)(=O)=O)sc2c1CCC(C)C2 (centres undefined)	89*	-5	-2	97	1	1
Cc1ccc(C(=O)Nc2ncc(Cc3ccccc3)s2)o1	-6	205*	80*	121	1.3	0.2
Cc1nnc(NC(=O)CSc2ccc3nnc(-c4cccnc4)n3n2)s1	16	9	0	100	1	1
Cc1ccsc1/C=C1/C(=O)NN(c2ccccc2)C1=O	6	-4	59*	79	1.2	0.4
O=c1oc2ccc3ccccc3c2cc1-c1nc2ccccc2o1	-20	-1	nt	102	nt	nt
Cc1ccc(-c2cc(C(=O)N3CCN(c4ncccn4)CC3)c3ccccc3n2)cc1	2	1	62*	117	0.72	0.4
O=C(NCC1CC1)C1(C(F)(F)F)CC(CCCO)CCCO1 (centres undefined)	6	nt	nt	nt	nt	nt
Cc1nc(Nc2nc3ccccc3o2)nc(C)c1C	nt	143*	51*	117	2.8	0.5
O=C(NCC1CCCO1)c1ccc2c(=O)n(CC3CCCO3)c(SCC(=O)N3CCCC3)nc2c1 (centres undefined)	-13	-2	0	115	0.84	1
COc1ccc(C(=O)Nn2c(SCC(=O)NC3CCCCC3)nc3ccccc3c2=O)cc1	1	110	58*	74	1.6	0.4
CCOC(=O)C1=C(C)OC(N)=C(C#N)C1c1ccc(C)s1 (centres undefined)	6	14	1	94	1.4	1
CN(CC(=O)Nc1ccc(F)cc1[N+](=O)[O-])Cc1ccccc1	23	-5	-4	100	1.1	1
CC(/C=C/C=C/c1ccccc1)=N/NC(=O)c1ccc2c(c1)OCCO2	-10	nt	nt	nt	nt	nt
COc1cccc(-c2nnc(-c3ccco3)o2)c1	nt	109	54*	144*	3	0.5
Cc1ccc(NC(=O)CCC(=O)NNC(=O)NC2CCCCC2)c(C)c1	-7	8	2	97	0.92	1
c1ccc(-n2ncc3c(NCc4cccs4)ncnc32)cc1	-4	95	14	138*	2.2	0.9
SMILES	Rad51 HR inh	APP 5'UTR act	FLuc inhib CS	STAT1 activator	NF-kB neuron act	FLuc stim CS
Cn1cc(Br)c(-c2cccc(NC(=O)CCC(=O)O)c2)n1	6	nt	nt	nt	nt	nt
CC1=NN(c2ccc(C)cc2C)C(=O)C1C(c1ccccc1)C1C(=O)N(c2ccc(C)cc2C)N=C1C (centres undefined)	4	11	-13	105	1.1	1.1
O=C(CSC(=S)N1CCSCC1)c1ccccc1	1	113	68*	137*	6.2*	0.3
O=C(COC(=O)c1cccs1)c1ccc2ccccc2c1	5	51	37	123	1.9	0.6
COc1ccccc1N=C(C)C1=C(O)CC(c2ccccc2)CC1=O (centres undefined)	32	-92	-5	102	3.5*	1.1
COc1ccc(-c2nnc(SCC(=O)c3cc(C)n(Cc4cccs4)c3C)o2)cc1	-1	5	0	98	1.8	1
O=c1c2c3c(sc2nc2n1N=C(c1cccs1)CS2)CCCC3	-5	13	76*	115	0.93	0.2
O=C(N=Nc1c(O)[nH]c2ccccc12)c1ccc2c(c1)OCO2	20	106	93*	69	2.3	0.1
CCN(CC)S(=O)(=O)c1ccc(C)c(NC(=O)COC(=O)CNC(=O)c2ccc(C(C)(C)C)cc2)c1	nt	7	81*	115	0.99	0.2
CCn1c(CNC(=O)c2ccccc2F)nnc1SCC(=O)NC1CCCCC1C (centres undefined)	40	6	-3	95	1	1
O=C(Nc1ccc(Cl)cc1)N1CCSCC1	nt	0	1	102	1.4	1
Cc1ccc2nc(SCC(=O)c3cc(C)n(C)c3C)[nH]c2c1	3	5	1	101	3.4*	1
CN(C)c1cc[n+](CC(=O)Nc2ccc(OC(F)F)cc2)cc1	8	nt	nt	nt	nt	nt
S=C(N=Nc1ccccc1)NNc1ccccc1	1	93	12	126	3.7*	0.9
CC1Oc2ccccc2C=C1/C=N/Nc1ccc(C(=O)O)cc1 (centres undefined)	-5	nt	nt	nt	nt	nt
CCC(=O)NC(c1ccccc1OC)c1ccc2cccnc2c1O (centres undefined)	nt	-89	-6	95	6.9*	1.1
CCOc1ccc(-c2nc(C)c(C(C)=O)n2O)cc1	1	17	64*	107	2.2	0.4
Cc1cccc(NC(=O)/C=C/c2cccs2)n1	-2	170*	65*	149*	5*	0.3
CC(C)(C)C1CCC(=NNC(=O)c2cc3c(s2)CCCC3)CC1 (centres undefined)	-6	-3	-9	99	1.2	1.1
COc1ccccc1N1CCN(c2ccc(-c3ccccc3)nn2)CC1	7	-90	90*	112	6.6*	0.1
O=C(/C=C\Nc1ccc(Cl)cn1)c1ccc(Br)cc1	-6	123	-2	134*	1.6	1
c1ccc2sc(NN=C3CCCCCC3)nc2c1	-6	149*	89*	66	2.9	0.1
CC1(c2ccccc2Cl)NC(=O)N(CC(=O)Nc2ccc3c(c2)OCO3)C1=O (centres undefined)	2	-11	-5	95	1.1	1.1
C=CCOc1c(CNc2cccc(C(=O)O)c2)cccc1OCC	3	11	0	112	1.6	1
CCC1CCc2c(sc(NC(=O)c3ccco3)c2C(N)=O)C1 (centres undefined)	-5	84	35	131*	2.6	0.6
Fc1ccc(-c2nnc(-c3ccc(Cl)cc3)o2)cc1	-7	37	25	135*	4.2*	0.8
CC(C)(C)C1CCc2sc(C(=O)NNC(=O)CCl)cc2C1 (centres undefined)	2	18	57*	126	0.12	0.4
CCOC(=O)N1CCC(N2C(=O)c3ccccc3C2Nc2ccc(S(=O)(=O)N3CCOCC3)cc2)CC1 (centres undefined)	nt	-3	-2	105	0.89	1
Cc1ccc(OCCC(=O)OCC(=O)Nc2cc(S(=O)(=O)N(C)C)ccc2C)cc1	-6	-9	58*	102	1.1	0.4
CCCOc1ccc(-c2csc(N)n2)cc1[N+](=O)[O-]	7	67	27	138*	2.3	0.7
